Reference: article PMC7744997 (Clinical Infectious Diseases: An Official Publication of …, 2020)

Tests used:
[1] = Laboratory safety in RSV-infected infants; assay type: in vivo, human
Outline: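 Clinical laboratory tests were run in RSV-infected infants (>1 to ≤24 months) given oral drug or placebo once daily for 7 days. Abnormalities were graded with the DMID Pediatric Toxicity Tables (November 2007 version). Patients were followed for 28 days after randomisation.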

RSV-A and RSV-B strains = conditions: panel of laboratory-derived and clinically isolated RSV-A and RSV-B strains, in vitro; cited from earlier work
RSV = conditions: healthy volunteers, 75–500 mg once daily for 7 days; cited from earlier work

SMILES: CS(=O)(=O)CCCn1c(Cn2c(=O)n(CC(F)(F)F)c3ccncc32)cc2cc(Cl)ccc21 [JNJ-53718678]
- Chloride: Below (treatment-emergent nongraded abnormality) ([1]; Low (cohorts 1a,2a,3a), n=12): 0 no. (%)
- Eosinophils: Above (treatment-emergent nongraded abnormality) ([1]; Low (cohorts 1a,2a,3a), n=12): 4 (33) no. (%)
- Eosinophils: Below (treatment-emergent nongraded abnormality) ([1]; Low (cohorts 1a,2a,3a), n=12): 0 no. (%)
- Erythrocytes: Above (treatment-emergent nongraded abnormality) ([1]; Low (cohorts 1a,2a,3a), n=12): 1 (8) no. (%)
- Erythrocytes: Below (treatment-emergent nongraded abnormality) ([1]; Low (cohorts 1a,2a,3a), n=12): 0 no. (%)
- Hemoglobin Grade 1 (treatment-emergent worst toxicity grade) ([1]; Low (cohorts 1a,2a,3a), n=12): 1 (8) no. (%)
- Hemoglobin Grade 2 (treatment-emergent worst toxicity grade) ([1]; Low (cohorts 1a,2a,3a), n=12): 0 no. (%)
- Hyperkalemia Grade 1 (treatment-emergent worst toxicity grade) ([1]; Low (cohorts 1a,2a,3a), n=12): 4 (33) no. (%)
- Hyperkalemia Grade 2 (treatment-emergent worst toxicity grade) ([1]; Low (cohorts 1a,2a,3a), n=12): 0 no. (%)
- Hypoglycemia Grade 1 (treatment-emergent worst toxicity grade) ([1]; Low (cohorts 1a,2a,3a), n=12): 0 no. (%)
- Hyponatremia Grade 2 (treatment-emergent worst toxicity grade) ([1]; Low (cohorts 1a,2a,3a), n=12): 1 (8) no. (%)
- Leukocytes: Above (treatment-emergent nongraded abnormality) ([1]; Low (cohorts 1a,2a,3a), n=12): 1 (8) no. (%)
- Lymphocytes: Above (treatment-emergent nongraded abnormality) ([1]; Low (cohorts 1a,2a,3a), n=12): 2 (17) no. (%)
- Lymphocytes: Below (treatment-emergent nongraded abnormality) ([1]; Low (cohorts 1a,2a,3a), n=12): 0 no. (%)
- Eosinophils/leukocytes: Above (treatment-emergent nongraded abnormality) ([1]; Mid (cohorts 1b,2b,3b), n=9): 3 (33) no. (%)
- Eosinophils/leukocytes: Below (treatment-emergent nongraded abnormality) ([1]; Mid (cohorts 1b,2b,3b), n=9): 0 no. (%)
- Lymphocytes/leukocytes: Above (treatment-emergent nongraded abnormality) ([1]; Mid (cohorts 1b,2b,3b), n=9): 3 (33) no. (%)
- Lymphocytes/leukocytes: Below (treatment-emergent nongraded abnormality) ([1]; Mid (cohorts 1b,2b,3b), n=9): 1 (11) no. (%)
- Monocytes/leukocytes: Above (treatment-emergent nongraded abnormality) ([1]; Mid (cohorts 1b,2b,3b), n=9): 3 (33) no. (%)
- Monocytes/leukocytes: Below (treatment-emergent nongraded abnormality) ([1]; Mid (cohorts 1b,2b,3b), n=9): 1 (11) no. (%)
- Neutrophils/leukocytes: Above (treatment-emergent nongraded abnormality) ([1]; Mid (cohorts 1b,2b,3b), n=9): 1 (11) no. (%)
- Neutrophils/leukocytes: Below (treatment-emergent nongraded abnormality) ([1]; Mid (cohorts 1b,2b,3b), n=9): 3 (33) no. (%)
- Eosinophils: Above (treatment-emergent nongraded abnormality) ([1]; Mid (cohorts 1b,2b,3b), n=11): 2 (18) no. (%)
- Eosinophils: Below (treatment-emergent nongraded abnormality) ([1]; Mid (cohorts 1b,2b,3b), n=11): 0 no. (%)
- Lymphocytes: Above (treatment-emergent nongraded abnormality) ([1]; Mid (cohorts 1b,2b,3b), n=11): 2 (18) no. (%)
- Lymphocytes: Below (treatment-emergent nongraded abnormality) ([1]; Mid (cohorts 1b,2b,3b), n=11): 0 no. (%)
- Alkaline phosphatase: Above (treatment-emergent nongraded abnormality) ([1]; Mid (cohorts 1b,2b,3b), n=12): 1 (8) no. (%)
- Alkaline phosphatase: Below (treatment-emergent nongraded abnormality) ([1]; Mid (cohorts 1b,2b,3b), n=12): 2 (17) no. (%)
- Bicarbonate: Above (treatment-emergent nongraded abnormality) ([1]; Mid (cohorts 1b,2b,3b), n=12): 2 (17) no. (%)
- Bicarbonate: Below (treatment-emergent nongraded abnormality) ([1]; Mid (cohorts 1b,2b,3b), n=12): 2 (17) no. (%)
- Chloride: Above (treatment-emergent nongraded abnormality) ([1]; Mid (cohorts 1b,2b,3b), n=12): 2 (17) no. (%)
- Chloride: Below (treatment-emergent nongraded abnormality) ([1]; Mid (cohorts 1b,2b,3b), n=12): 1 (8) no. (%)
- Erythrocytes: Above (treatment-emergent nongraded abnormality) ([1]; Mid (cohorts 1b,2b,3b), n=12): 1 (8) no. (%)
- Erythrocytes: Below (treatment-emergent nongraded abnormality) ([1]; Mid (cohorts 1b,2b,3b), n=12): 2 (17) no. (%)
- Hemoglobin Grade 1 (treatment-emergent worst toxicity grade) ([1]; Mid (cohorts 1b,2b,3b), n=12): 1 (8) no. (%)
- Hemoglobin Grade 2 (treatment-emergent worst toxicity grade) ([1]; Mid (cohorts 1b,2b,3b), n=12): 1 (8) no. (%)
- Hyperkalemia Grade 1 (treatment-emergent worst toxicity grade) ([1]; Mid (cohorts 1b,2b,3b), n=12): 3 (25) no. (%)
- Hyperkalemia Grade 2 (treatment-emergent worst toxicity grade) ([1]; Mid (cohorts 1b,2b,3b), n=12): 1 (8.3) no. (%)
- Hypoglycemia Grade 1 (treatment-emergent worst toxicity grade) ([1]; Mid (cohorts 1b,2b,3b), n=12): 0 no. (%)
- Hyponatremia Grade 2 (treatment-emergent worst toxicity grade) ([1]; Mid (cohorts 1b,2b,3b), n=12): 0 no. (%)
- Leukocytes: Above (treatment-emergent nongraded abnormality) ([1]; Mid (cohorts 1b,2b,3b), n=12): 2 (17) no. (%)
- Urea: Above (treatment-emergent nongraded abnormality) ([1]; Mid (cohorts 1b,2b,3b), n=12): 0 no. (%)
- Urea: Below (treatment-emergent nongraded abnormality) ([1]; Mid (cohorts 1b,2b,3b), n=12): 4 (33) no. (%)
- Urea: Above (treatment-emergent nongraded abnormality) ([1]; Mid-high (cohort 1c), n=3): 0 no. (%)
- Urea: Below (treatment-emergent nongraded abnormality) ([1]; Mid-high (cohort 1c), n=3): 0 no. (%)
- Alkaline phosphatase: Above (treatment-emergent nongraded abnormality) ([1]; Mid-high (cohort 1c), n=4): 0 no. (%)
- Alkaline phosphatase: Below (treatment-emergent nongraded abnormality) ([1]; Mid-high (cohort 1c), n=4): 1 (25) no. (%)
- Bicarbonate: Above (treatment-emergent nongraded abnormality) ([1]; Mid-high (cohort 1c), n=4): 0 no. (%)
- Bicarbonate: Below (treatment-emergent nongraded abnormality) ([1]; Mid-high (cohort 1c), n=4): 1 (25) no. (%)
- Chloride: Above (treatment-emergent nongraded abnormality) ([1]; Mid-high (cohort 1c), n=4): 2 (50) no. (%)
- Chloride: Below (treatment-emergent nongraded abnormality) ([1]; Mid-high (cohort 1c), n=4): 0 no. (%)
- Eosinophils/leukocytes: Above (treatment-emergent nongraded abnormality) ([1]; Mid-high (cohort 1c), n=4): 1 (25) no. (%)
- Eosinophils/leukocytes: Below (treatment-emergent nongraded abnormality) ([1]; Mid-high (cohort 1c), n=4): 1 (25) no. (%)
- Eosinophils: Above (treatment-emergent nongraded abnormality) ([1]; Mid-high (cohort 1c), n=4): 1 (25) no. (%)
- Eosinophils: Below (treatment-emergent nongraded abnormality) ([1]; Mid-high (cohort 1c), n=4): 0 no. (%)
- Erythrocytes: Above (treatment-emergent nongraded abnormality) ([1]; Mid-high (cohort 1c), n=4): 2 (50) no. (%)
- Erythrocytes: Below (treatment-emergent nongraded abnormality) ([1]; Mid-high (cohort 1c), n=4): 0 no. (%)
- Hemoglobin Grade 1 (treatment-emergent worst toxicity grade) ([1]; Mid-high (cohort 1c), n=4): 0 no. (%)
- Hemoglobin Grade 2 (treatment-emergent worst toxicity grade) ([1]; Mid-high (cohort 1c), n=4): 0 no. (%)
- Hyperkalemia Grade 1 (treatment-emergent worst toxicity grade) ([1]; Mid-high (cohort 1c), n=4): 2 (50) no. (%)
- Hyperkalemia Grade 2 (treatment-emergent worst toxicity grade) ([1]; Mid-high (cohort 1c), n=4): 0 no. (%)
- Hypoglycemia Grade 1 (treatment-emergent worst toxicity grade) ([1]; Mid-high (cohort 1c), n=4): 0 no. (%)
- Hyponatremia Grade 2 (treatment-emergent worst toxicity grade) ([1]; Mid-high (cohort 1c), n=4): 1 (25) no. (%)
- Leukocytes: Above (treatment-emergent nongraded abnormality) ([1]; Mid-high (cohort 1c), n=4): 0 no. (%)
- Lymphocytes/leukocytes: Above (treatment-emergent nongraded abnormality) ([1]; Mid-high (cohort 1c), n=4): 0 no. (%)
- Lymphocytes/leukocytes: Below (treatment-emergent nongraded abnormality) ([1]; Mid-high (cohort 1c), n=4): 0 no. (%)
- Lymphocytes: Above (treatment-emergent nongraded abnormality) ([1]; Mid-high (cohort 1c), n=4): 1 (25) no. (%)
- Lymphocytes: Below (treatment-emergent nongraded abnormality) ([1]; Mid-high (cohort 1c), n=4): 0 no. (%)
- Monocytes/leukocytes: Above (treatment-emergent nongraded abnormality) ([1]; Mid-high (cohort 1c), n=4): 0 no. (%)
- Monocytes/leukocytes: Below (treatment-emergent nongraded abnormality) ([1]; Mid-high (cohort 1c), n=4): 0 no. (%)
- Neutrophils/leukocytes: Above (treatment-emergent nongraded abnormality) ([1]; Mid-high (cohort 1c), n=4): 0 no. (%)
- Neutrophils/leukocytes: Below (treatment-emergent nongraded abnormality) ([1]; Mid-high (cohort 1c), n=4): 0 no. (%)
- 50% effective concentration (RSV-A and RSV-B strains): 0.09 to 9.50 ng/mL
- Effect on viral load and clinical disease severity (RSV): substantially reduced both viral load and clinical disease severity
